Results from different studies.
Protocols differ between the studies behind these lines.
Target: Calcium/calmodulin-dependent protein kinase type II subunit beta (CAMK2B, Homo sapiens, UniProt Q13554)

O=C(NCCCN1CCOCC1)c1ccc(Nc2nccc(-c3cc4ccccc4s3)n2)cc1  remaining binding (binding; competition with immobilised ligand; 1 µM): 83%
CCN1CCN(Cc2ccc(C(=O)Nc3ccc(C)c(Oc4ccc5c(c4)CC(=O)N5)c3)cc2C(F)(F)F)CC1  remaining binding (binding; competition with immobilised ligand; 1 µM): 100%
O=C(c1ccc(Nc2ncc(Cl)c(-c3cc4ccccc4s3)n2)cc1)N1CCC(N2CCCC2)CC1  remaining binding (binding; competition with immobilised ligand; 1 µM): 83%
C=CC(=O)N1CCC(C(=O)NCC(=O)N2CCN(c3nc(-c4cnc(N)nc4C(F)F)nc(N4CCOCC4)n3)CC2)CC1  remaining binding (binding; competition with immobilised ligand; 1 µM): 100%
FC(F)(F)c1ccc2c(c1)nc(-c1cccnc1)n2C1CC1  remaining binding (cell-free assay; competition with immobilised ligand; 1 µM): 100%
Cc1cnc(Nc2ccc(C(=O)N3CCC(N4CCCC4)CC3)cc2)nc1-c1cc2ccccc2s1  remaining binding (binding; competition with immobilised ligand; 1 µM): 90%
C[C@H](c1ccnc(Nc2nc3ccc(-c4cc(N(C)C)ncn4)cc3[nH]2)c1)N1CCN(C(=O)CC(F)(F)F)CC1  remaining binding (cell-free assay; competition with immobilised ligand; 0.1 µM): 92%
CN(C)c1nccc(-c2cnn3ncccc23)n1  remaining binding (binding; 1 µM): 65%
CS(=O)(=O)NCC[C@H](NC(=O)c1cncc2c1cnn2-c1ccc(F)cc1)c1ccnc(S(C)(=O)=O)c1  remaining binding (cell-free assay; competition with immobilised ligand; 1 µM): 100%
CN(C)c1ncc(F)c(-c2cnn3ncccc23)n1  remaining binding (binding; 1 µM): 65%
c1ccc(N2CCN(Cc3nc4ccccc4[nH]3)CC2)nc1  remaining binding (cell-free assay; competition with immobilised ligand; 1 µM): 100%
C[C@@H]1CCN(c2nccc(-c3cnn4ncccc34)n2)C1  remaining binding (binding; 1 µM): 78%
COc1ncc2cc3ccccc3nc2c1C#N  remaining binding (cell-free assay; competition with immobilised ligand; 5 µM): 87%
N[C@H]1CCN(c2nccc(-c3cnn4ncccc34)n2)C1  remaining binding (binding; 1 µM): 100%
O=C(O)[C@@H]1[C@@H](Cn2nnc3ccccc3c2=O)CC[C@H]1C(=O)c1ccc(OCCC2CCOCC2)cc1  remaining binding (cell-free assay; competition with immobilised ligand; 1 µM): 100%
COc1cnc(Nc2cccc(S(N)(=O)=O)c2)nc1N1CCN(c2ccccc2)C(=O)C1  remaining binding (binding; competition with immobilised ligand; 1 µM): 100%
CN(C)c1nccc(-c2cnc3ncccn23)n1  remaining binding (binding; 1 µM): 89%
O=C(Nc1c[nH]nc1C(=O)NC1CCNCC1)c1cc(F)cc(F)c1  remaining binding (binding; competition with immobilised ligand; 1 µM): 100%
CNC(=O)[C@@H]1CC[C@@H](n2c(-c3ccc4cnccc4c3)nc3ccc(C(=O)NCc4cccc(C(N)=O)c4)cc32)C1  remaining binding (binding; competition with immobilised ligand; 1 µM): 100%
CO[C@H]1CC[C@H](CNc2ccc(S(=O)(=O)NC(=O)c3ccc(N4CCN(CC5=C(c6ccc(Cl)cc6)CC(C)(C)CC5)CC4)cc3Oc3cnc4[nH]ccc4c3)cc2[N+](=O)[O-])CC1  remaining binding (cell-free assay; competition with immobilised ligand; 1 µM): 80%
c1cnn2ncc(-c3ccnc(N4CCC45COC5)n3)c2c1  remaining binding (binding; 1 µM): 66%
